The term IC50 denotes the concentration at which inhibition is half-maximal.

Data set [1] concerns the target T1, HePTP (Homo sapiens, UniProt P35236).
T1 sequence (P35236 1-360): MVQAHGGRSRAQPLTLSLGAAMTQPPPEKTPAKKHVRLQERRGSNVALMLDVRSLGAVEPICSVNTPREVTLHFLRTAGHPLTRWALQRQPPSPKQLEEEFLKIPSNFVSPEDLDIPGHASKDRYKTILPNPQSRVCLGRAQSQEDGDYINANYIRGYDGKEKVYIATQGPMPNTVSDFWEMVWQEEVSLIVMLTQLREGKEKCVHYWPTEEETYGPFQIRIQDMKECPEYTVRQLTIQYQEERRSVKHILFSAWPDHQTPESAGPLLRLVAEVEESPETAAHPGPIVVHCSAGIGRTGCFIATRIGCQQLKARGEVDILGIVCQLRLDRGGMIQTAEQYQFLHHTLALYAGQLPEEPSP
As to the kind of experiment: Michaelis-Menten kinetic studies with OMFP. The conditions noted are these: various inhibitor and substrate concentrations. The format is biochemical. Summed up:
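Started by adding OMFP at 0–400 μM. Initial rates read by fluorescence (ex 485/em 528 nm), corrected with no-enzyme controls. Eadie-Hofstee plots drawn; competing models compared by AICc.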

In data set [2] the target is T2, TCPTP (Homo sapiens, UniProt P17706).
T2 sequence (P17706 1-415): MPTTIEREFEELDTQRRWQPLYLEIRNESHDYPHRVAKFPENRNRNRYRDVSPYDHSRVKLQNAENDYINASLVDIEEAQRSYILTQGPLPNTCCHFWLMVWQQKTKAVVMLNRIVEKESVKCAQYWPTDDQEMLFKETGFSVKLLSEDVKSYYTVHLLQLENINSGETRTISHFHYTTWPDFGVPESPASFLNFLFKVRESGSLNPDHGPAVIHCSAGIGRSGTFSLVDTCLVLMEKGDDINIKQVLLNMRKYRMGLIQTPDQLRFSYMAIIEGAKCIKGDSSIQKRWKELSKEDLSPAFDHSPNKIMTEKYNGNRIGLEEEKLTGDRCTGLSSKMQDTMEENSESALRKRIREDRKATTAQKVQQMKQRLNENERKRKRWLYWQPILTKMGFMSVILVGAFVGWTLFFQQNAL
As to the kind of experiment: Dose-response OMFP phosphatase assay, TCPTP. The format is biochemical. Conditions: read-out: IC50 TCPTP; OMFP substrate. Summed up:
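Ten-point 2-fold dilution series of test compound prepared in DMSO. Fluorescence (ex 485/em 528 nm) read in kinetic mode over 10 min; progress-curve slopes taken as activity. IC50 by nonlinear regression (sigmoidal, variable slope).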

A short description of data set [3]: Tissue concentration. Conditions: mice. The format is in vivo, C57B6 mice.
Data set [4] addresses T3, MKP-3 (Homo sapiens, UniProt Q16828).
T3 sequence (Q16828 1-381): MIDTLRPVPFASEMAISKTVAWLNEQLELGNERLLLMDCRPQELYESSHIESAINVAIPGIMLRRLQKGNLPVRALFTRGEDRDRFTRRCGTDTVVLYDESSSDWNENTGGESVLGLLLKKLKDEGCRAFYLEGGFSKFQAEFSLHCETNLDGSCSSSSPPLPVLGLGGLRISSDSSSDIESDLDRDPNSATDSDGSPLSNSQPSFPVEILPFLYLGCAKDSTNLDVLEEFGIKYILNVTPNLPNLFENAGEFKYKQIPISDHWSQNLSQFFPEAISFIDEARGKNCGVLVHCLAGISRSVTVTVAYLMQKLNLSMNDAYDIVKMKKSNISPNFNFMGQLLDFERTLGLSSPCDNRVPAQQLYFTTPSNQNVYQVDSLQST
As to the kind of experiment: Dose-response OMFP phosphatase assay, MKP-3. The conditions noted are these: read-out: IC50 MKP-3; OMFP substrate. Type of data set: biochemical.

In data set [5] the test system is ERK1/2 and p38 phosphorylation in splenocytes. Nature of the data set: Immunoblot of phosphorylation levels in spleen of mice injected i.p. Type of data set: in vivo, C57B6 mice. The conditions noted are these: mouse spleen, doses and time points used. The method, boiled down:
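C57B6 mice given test compound i.p. at 3 or 5 mg kg-1, or vehicle; spleens taken 3 h or 6 h later (3 mice per dose and time). Spleen sonicated in Tris pH 7.4 buffer with phosphatase and protease inhibitors; 800 × g supernatant used. Blotted for pS473-AKT, pS23-HePTP, pERK1/2 and pp38, normalised to total protein then GAPDH. ANOVA/Tukey or t-test.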
For orientation: A western blot detects proteins with antibodies after separation by electrophoresis.

With `O=C(O)c1ccccc1-c1ccc(/C=c2\sc3nc4cc(Br)cnc4n3c2=O)o1` [Compound 1], the inhibition pattern result in data set [1] is reported as “mixed inhibition pattern”. For the same compound, the 50% inhibitory concentration (IC50) in data set [2] was determined as 1 µM. In data set [3] (i.p.), the blood-brain-barrier crossing entry is on record as “does not appear to cross the BBB” and the “concentration in the spleen tissue” value was under 500 nM. In addition, the compound in cerebellum entry in data set [3] (i.p. 3 or 5 mg/kg, 3 h) was “could not be detected”. In addition, the “compound in brain tissue” value in data set [3] (i.p. 3 or 5 mg/kg, 3 h, detection limit ~1 nM) is recorded as “could not be detected”. The same compound gave a concentration in splenocytes in data set [3] (i.p., 6 h after injection) of 265 ± 119 nM. In addition, the 50% inhibitory concentration (IC50) in data set [4] amounted to 5.2 µM. Further, in data set [5], the AKT phosphorylation levels entry was “no change” and the “phospho-HePTP (pS23) levels” value was “No changes”.
